Screens deposited in PubChem BioAssay by several laboratories.
DNMT1 block: human DNMT1 methyltransferase inhibitors, primary screen, biochemical, molecular beacon, fluorescence, HinP1I cleavage, uHTS | DNA (cytosine-5)-methyltransferase 1 (Homo sapiens), P26358 | inhibition (reported as % activation of signal), % at 10 µM | 360,000 compounds, 0.83% hits | AID 588458, 2011; in the data active = inhibition above about 50%
STEP inh: STEP phosphatase inhibitors, primary screen, biochemical, fluorescence intensity, uHTS. inhibition, % at 20 µM. AID 588621, 2011. recombinant STEP, OMFP fluorogenic substrate. 360,000 compounds, 0.25% hits;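 active = inhibition at 20 µM, scaled per plate between control wells, above about 37%, limit read from the data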
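medium = Bis-Tris buffer pH 6.0, 2.5 mM DTT, 0.005% Tween 20 | test system = STEP (striatal-enriched tyrosine phosphatase) enzyme, cell-free | measure = normalized % inhibition | compound dosing = 20 µM, 1% DMSO | also added = 25 µM OMFP | schedule = reaction 20 min, ambient temperature | measured by = fluorescence read at 480 nm ex / 540 nm em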
GRK2 inh: compounds blocking aptamer binding on GRK2 – biochemical, human GRK2, bead flow cytometry, HTS, primary screen; Beta-adrenergic receptor kinase 1 (Homo sapiens), P25098; FAM-aptamer displacement from GRK2; inhibition of aptamer binding, % at 10 µM; 330,000 compounds, 0.59% hits;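 active = inhibition of aptamer binding above 40%, roughly 3 SD of noise, on plates passing a quality check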;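 note: median bead fluorescence of bound FAM aptamer so fluorescent compounds give negative values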
LMPTP inh: LMPTP phosphatase inhibitors, primary screen, biochemical, fluorescence intensity, uHTS; inhibition, % at 20 µM; Low molecular weight phosphotyrosine protein phosphatase (Homo sapiens), P24666; recombinant LMPTP-A, OMFP fluorogenic substrate; AID 651560, 2012; 360,000 compounds, 0.22% hits;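 active = compounds that cut the enzyme signal by at least half of the control window in the single-dose screen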
Target sequence (P24666 whole entry, looked up): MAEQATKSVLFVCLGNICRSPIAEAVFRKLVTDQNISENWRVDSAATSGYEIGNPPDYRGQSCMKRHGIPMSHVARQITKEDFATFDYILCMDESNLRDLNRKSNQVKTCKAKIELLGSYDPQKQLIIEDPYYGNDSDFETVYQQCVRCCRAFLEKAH
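Test system: LMPTP-A phosphatase enzyme; input: 0.625 nM LMPTP-A final; reagent: OMFP substrate, 400 µM final; compound dosing: 20 µM single dose, 3% DMSO; incubation: 50 min dark incubation at room temperature; measured by: endpoint fluorescence intensity from OMFP dephosphorylation; measure: % inhibition relative to no-enzyme and uninhibited control wells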
Scp-1 inhibitor: Scp-1 phosphatase inhibitors, primary screen, biochemical, colorimetric, uHTS. AID 493091, 2011. 340,000 compounds, 0.88% hits. Recombinant Scp1, phosphopeptide, malachite green phosphate absorbance. Carboxy-terminal domain RNA polymerase II polypeptide A small phosphatase 1 (Homo …. inhibition, % at 20 µM;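 active = inhibition above about 50% at 20 µM, limit read from the data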
Target sequence (Q9GZU7 76-261 limits assumed): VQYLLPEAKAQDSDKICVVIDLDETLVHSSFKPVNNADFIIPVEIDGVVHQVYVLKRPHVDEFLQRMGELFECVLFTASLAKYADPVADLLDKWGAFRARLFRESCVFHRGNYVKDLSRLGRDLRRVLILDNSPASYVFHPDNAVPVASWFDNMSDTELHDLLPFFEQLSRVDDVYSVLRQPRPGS
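Test system: SCP-1 phosphatase catalytic domain, residues 76-261 | Compound dosing: One concentration, 20 µM, with 1.0% DMSO | Schedule: 45 min room-temperature reaction, 5 min colour, 30 min stabiliser | Detection: Absorbance at 630 nm | Read-out basis: % inhibition of SCP-1 phosphate liberation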
SUMO1 PPI mod: modulators of SUMO1 protein-protein interactions, primary screen, biochemical, uHTS; Small ubiquitin-related modifier 1 (Homo sapiens), P63165; SUMO1 binding to a labelled peptide, TR-FRET, 1 h; inhibition, % at 20 µM; 360,000 compounds, 0.33% hits; in the data active = inhibition above about 37%
Target sequence (P63165 whole entry, looked up): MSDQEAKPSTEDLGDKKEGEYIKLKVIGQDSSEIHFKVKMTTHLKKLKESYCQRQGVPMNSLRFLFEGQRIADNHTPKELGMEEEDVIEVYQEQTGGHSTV
GRK2 inh confirm: GRK2 aptamer-displacing inhibitors, retest, confirmation, biochemical, cherry pick 1, bead flow cytometry | shares compounds with GRK2 inh | bead-bound GRK2, FAM-aptamer displacement | aptamer displacement, % at 10 µM | 2,000 compounds, 4% hits;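 active = aptamer displacement above 40%, near three times the noise of non-fluorescent compounds, on plates passing quality checks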;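 note: negative values mostly reflect intrinsic compound fluorescence rather than true enhancement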
FAM quench CP1: aptamer fluorescence quenching in GRK2 counter-screen | shares compounds with GRK2 inh | Carboxyfluorescein RNA aptamer on beads, flow cytometry quenching; hits give low values | fluorescence response (% of DMSO), % at 10 µM | 2,000 tested, under 10 active;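 active = compounds that quench the bead-bound fluorescent RNA probe, cutting fluorescence to under half of the solvent control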;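 note: counterscreen run without GRK2 so only probe quenching by compound is measured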
GRK2 CP2: GRK2 aptamer-displacing inhibitors, hit retest, confirmation, biochemical, cherry pick 2, bead flow cytometry | AID 504782, 2011 | inhibition of aptamer binding, % at 10 µM | shares compounds with GRK2 inh | bead-bound GRK2, FAM-aptamer displacement | 360 tested, under 10 active;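 active = inhibition of aptamer binding above 40%, about triple the noise seen with nonglowing compounds, on plates passing quality control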;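 note: negative values mostly come from compounds that fluoresce themselves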
FAM quench CP2: aptamer fluorescence quenching in GRK2 counter-screen. 360 tested, under 10 active. carboxyfluorescein RNA aptamer beads, flow cytometry quenching; hits give low values. AID 588494. fluorescence response vs DMSO, % at 10 µM. shares compounds with GRK2 inh;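 active = response vs DMSO under 50%, meaning signal dropped by over half, treated as fluorescence quencher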;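 note: labelled aptamer on streptavidin beads without GRK2 as a quench counter-screen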
Large screens that a line does not name were inactive (follow-up assays come after a bar, where shown). Most compounds without a hit are left out; they make up all but 2.1% or so of the library.

COc1ccc(C(=O)Nc2cccc(-c3ccc(N4CCOCC4)nn3)c2)cc1	none | GRK2 inh confirm inactive | FAM quench CP1 inactive
COc1ccc(N=C2S/C(=C\c3ccc(N4CCOCC4)o3)C(=O)N2CCc2c[nH]c3ccccc23)cc1	none (no result: Scp-1 inhibitor)
CCc1c(C(=O)OCc2ccccc2)[nH]c(C)c1C	GRK2 inh 93 | GRK2 inh confirm inactive | FAM quench CP1 inactive
COc1ccccc1S(=O)(=O)n1cc(Cc2ccccc2)c(N)n1	GRK2 inh 74.0 | GRK2 inh confirm inactive | FAM quench CP1 inactive
CC1CCN(S(=O)(=O)c2ccc(C(=O)OC(C)C(=O)NC3CCCCC3C)cc2)CC1 (stereo not given)	none | GRK2 inh confirm inactive | FAM quench CP1 inactive
COCCCNC(=O)CNC(=O)c1nn(-c2ccc(OC)cc2OC)c(=O)c2ccccc12	none | GRK2 inh confirm inactive | FAM quench CP1 inactive
Cc1ccc(C)c(NC(=O)CN(C)C(=O)c2ccc(COc3ccccc3)cc2)c1	none (no result: GRK2 inh, Scp-1 inhibitor)
Cc1sc2nc(SCC(=O)N3CCOCC3)[nH]c(=O)c2c1-c1ccccc1	GRK2 inh 93.0 | GRK2 CP2 inactive | FAM quench CP2 inactive
CCOC(=O)N1CCN(Cc2cn[nH]c2-c2cc3ccccc3o2)CC1	none
COCCn1c(N)c(Sc2ccccc2[N+](=O)[O-])c(=O)[nH]c1=O	none
Cc1cc(C)c(C)c(S(=O)(=O)N2C(=S)NC(=O)C2CC(C)C)c1C (stereo not given)	GRK2 inh 96.0 | GRK2 inh confirm inactive | FAM quench CP1 inactive
Nc1nccnc1C(=O)OCC(=O)NNC(=O)c1ccccc1	none
O=C1NC(=S)SC1=Cc1ccccc1Br	none (no result: GRK2 inh)
CCC(=O)Oc1ccc2c(C)cc(=O)oc2c1C(=O)CC	GRK2 inh 100.0 | GRK2 inh confirm inactive | FAM quench CP1 inactive
Cc1cccc(C)c1N1C(=O)[C@@H]2C(c3ccccc3Cl)=NO[C@@H]2C1=O	none | GRK2 CP2 inactive | FAM quench CP2 inactive
O=C(COC(=O)C1(c2ccc(Cl)cc2)CCCC1)NCc1ccco1	none | GRK2 inh confirm inactive | FAM quench CP1 inactive
O=C1c2cccc3c([N+](=O)[O-])ccc(c23)C(=O)N1c1ccccn1	none
CC(=O)c1cccc(NC(=O)c2cc(-c3cccs3)on2)c1	none | GRK2 inh confirm inactive | FAM quench CP1 inactive
CC(C)=C1C2CCC1C1C(=O)N(c3ccc4c(c3)OCO4)C(=O)C21 (stereo not given)	GRK2 inh 48.0 | GRK2 CP2 inactive | FAM quench CP2 inactive
Cc1cccc(C)c1NC(=O)COC(=O)CNC(=O)C1CCCCC1	GRK2 inh 95.0 | GRK2 inh confirm inactive | FAM quench CP1 inactive
O=C(NCc1cccnc1)c1cc(C2CCCCN2S(=O)(=O)c2cccs2)on1 (stereo not given)	none (no result: GRK2 inh, Scp-1 inhibitor)
CN(c1cc(Cl)c2c(c1)OCO2)c1cc2c(c3c1ccn3C)C1CCC2C1 (stereo not given)	none (no result: GRK2 inh, Scp-1 inhibitor)
O=C(O)/C=C/C(=O)Nc1ccc(Cc2ccc(NC(=O)/C=C/C(=O)O)cc2)cc1	none | GRK2 inh confirm inactive | FAM quench CP1 inactive
CCOC(=O)C1C(=O)OC(C)(C)C1C(CC)C(=O)c1c(C)cc(C)cc1C (stereo not given)	none
CCNc1nc(-c2cc(C)n(Cc3ccco3)c2C)cs1	none
COc1ccc(-c2cc(C(=O)Nc3cccc(C(C)=O)c3)no2)cc1	none | GRK2 inh confirm inactive | FAM quench CP1 inactive
COC(=O)c1cc(S(=O)(=O)N2CCN(c3ccc(C(C)=O)cc3)CC2)cn1C	none
CCC(C)NC(=O)CNC(=O)c1nn(-c2ccc(OC)cc2OC)c(=O)c2ccccc12 (stereo not given)	none | GRK2 inh confirm inactive | FAM quench CP1 inactive
Cc1ccc(NS(=O)(=O)c2cccc(C(=O)NCC(c3ccco3)N3CCCCC3)c2)cc1 (stereo not given)	none
Cc1noc(NS(=O)(=O)c2ccc(N/C=C\C(=O)c3ccc(Br)cc3)cc2)c1C	none
c1coc(CNc2c3c(nc4ccccc24)CCC3)c1	none | GRK2 CP2 inactive | FAM quench CP2 inactive
CCN(CC)S(=O)(=O)c1ccc(C(=O)NN(C)C2=NS(=O)(=O)c3ccccc32)cc1	none (no result: GRK2 inh)
Cc1cc(/C=N\NC(=O)COc2cccc3cccnc23)c(C)n1-c1ccc(Br)cc1	GRK2 inh 55.0 | GRK2 inh confirm inactive | FAM quench CP1 inactive
CCc1cccc(NC(=O)C2CCCN2S(=O)(=O)c2ccc3c(c2)n(C)c(=O)c(=O)n3C)c1 (stereo not given)	none
COc1ccc(NC(=O)c2ccc(-c3nn(C)c(=O)c4ccccc34)cc2)cc1C(N)=O	none
O=C(COC(=O)/C=C/c1ccco1)Nc1cc(S(=O)(=O)N2CCOCC2)ccc1Cl	GRK2 inh 59.0 | GRK2 inh confirm inactive | FAM quench CP1 inactive
COc1ccc(C(=O)O)cc1N1C(=O)Nc2ccccc2N1O	GRK2 inh 78.0 | GRK2 inh confirm inactive | FAM quench CP1 inactive
O=C(NCc1ccccc1)C(c1ccncc1)N(C(=O)c1csnn1)c1ccccc1F (stereo not given)	GRK2 inh 95.0 | GRK2 inh confirm inactive | FAM quench CP1 inactive
O=C(CCCC(=O)c1ccccc1)Nc1ccc(F)cc1	none
O=C(C(=O)N1CCN(C(=O)c2ccco2)CC1)c1cc2ccccc2o1	none (no result: DNMT1 block, STEP inh, GRK2 inh, Scp-1 inhibitor)
COc1ccc(C2=NO[C@@H]3C(=O)N(c4c(C)cccc4C)C(=O)[C@H]23)cc1OC	none | GRK2 CP2 inactive | FAM quench CP2 inactive
O=C(COC(=O)CNC(=O)c1cccc(Br)c1)Nc1nnc(-c2ccccc2)o1	none
COC(=O)C1=C(C(=O)OC)[C@@H]2N(C)c3ccc(OC)cc3[C@@]23C[C@@H](C(=O)OC)N(C(=O)c2cccs2)C3=N1	none
O=C(COC(=O)Cc1ccc(F)cc1)NCc1ccco1	GRK2 inh 52 | GRK2 inh confirm inactive | FAM quench CP1 inactive
O=C(CSc1ccccc1)Nc1ccc(Cl)c(S(=O)(=O)N2CCOCC2)c1	none | GRK2 inh confirm inactive | FAM quench CP1 inactive
Cc1cccn2c(=O)c3cc(C(=O)NCCN4CCOCC4)c(=N)n(CCN4CCOCC4)c3nc12	GRK2 inh 41.0 | GRK2 inh confirm inactive | FAM quench CP1 inactive
